{"source": "ChEMBL document CHEMBL3616466", "about": "“Pyrazolo[3,4-h]quinolines promising photosensitizing agents in the treatment of cancer” (Eur J Med Chem, 2015)", "key": {"A549 [1]": {"test_system": "A549", "experiment": "Photocytotoxicity against human A549 cells assessed as inhibition of colony formation at 0.0625 to 0.5 uM measured 24 hrs post 2.5 J/cm'2 irradiation after 1 to 2 weeks by optical microscopy", "format": "functional, cell-based", "how_it_was_run": "(§1)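 A-549 cells (10 × 10³) plated in dishes. After 24 h, irradiated at 2.5 J/cm² with compound at varying concentrations. Medium replaced, then cultured 1–2 weeks with medium changes every 2–3 days. Stained with crystal violet; colonies of ≥50 cells counted visually. Expressed as % of untreated cells; mean ± SEM of three experiments.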"}, "LoVo [2]": {"test_system": "LoVo", "experiment": "Photocytotoxicity against human LoVo cells assessed as growth inhibition at 2.5 J/cm'2 irradiation for 30 mins followed by drug treated for 72 hrs by MTT assay", "format": "functional", "conditions": "light or radiation study", "how_it_was_run": "(§2)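 Cells seeded at 5 × 10³ per well and pre-incubated 24 h. Drug dilutions in HBSS (pH 7.2, from DMSO stock) added for 30 min at 37 °C, then UV-A irradiation at the stated dose. Drug solution then replaced with culture medium and plates incubated 72 h. Viability by MTT; GI50 from concentration series.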"}, "LoVo [3]": {"test_system": "LoVo", "experiment": "Photocytotoxicity against human LoVo cells assessed as growth inhibition at 3.75 J/cm'2 irradiation for 30 mins followed by drug treated for 72 hrs by MTT assay", "format": "functional", "conditions": "light or radiation study", "how_it_was_run": "as §2"}, "[4]": {"experiment": "Induction of singlet oxygen generation measured after UV-A irradiation by RNO bleaching assay", "format": "physicochemical", "how_it_was_run": "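Compound (2.2 × 10⁻⁵ M), RNO (4 × 10⁻⁵ M) and imidazole (4 × 10⁻⁵ M) in phosphate buffer pH 7.3 irradiated with increasing UV-A doses. Absorbance read at 440 nm; reported as % RNO bleaching.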"}, "[5]": {"experiment": "Induction of superoxide anion generation measured after UV-A irradiation by NBT reduction assay", "format": "physicochemical", "how_it_was_run": "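Compound (10⁻⁵ M) with nitroblue tetrazolium (1.6 × 10⁻⁴ M) in carbonate buffer pH 10 irradiated with increasing UV-A doses. Absorbance at 560 nm followed as the superoxide read-out.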"}, "Jurkat [6]": {"test_system": "Jurkat", "experiment": "Induction of apoptosis in human Jurkat cells assessed as reduction in mitochondrial potential at 1 to 2 uM using JC-1 staining measured 24 hrs post 2.5 J/cm'2 irradiation by FACS assay", "format": "functional, cell-based", "how_it_was_run": "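At 24 h after 2.5 J/cm² irradiation with compound at 1 or 2 µM, Jurkat cells were pelleted and resuspended in HBSS with 1 µM JC-1. After 10 min at 37 °C, fluorescence read at 530 and 590 nm by flow cytometry. Mean ± SEM, n=3.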"}, "A549 [7]": {"test_system": "A549", "experiment": "Photocytotoxicity against human A549 cells assessed as inhibition of colony formation at 2.5 J/cm'2 irradiation after 1 to 2 weeks using crystal violet staining by optical microscopy", "format": "functional, cell-based", "how_it_was_run": "as §1"}, "Jurkat [8]": {"test_system": "Jurkat", "experiment": "Induction of apoptosis in human Jurkat cells assessed as ROS production at 1 to 2 uM using HE and DCFDA staining measured 24 hrs post 2.5 J/cm'2 irradiation by FACS assay", "format": "functional, cell-based"}, "Jurkat [9]": {"test_system": "Jurkat", "experiment": "Photocytotoxicity against human Jurkat cells assessed as growth inhibition at 1.25 J/cm'2 irradiation for 30 mins followed by drug treated for 72 hrs by MTT assay", "format": "functional", "conditions": "light or radiation study", "how_it_was_run": "as §2"}, "Jurkat [10]": {"test_system": "Jurkat", "experiment": "Induction of apoptosis in human Jurkat cells assessed as reduction in alive cells using Annexin-V and propidium iodide staining at 1 to 2 uM measured 24 hrs post 2.5 J/cm'2 irradiation by flow cytometry analysis", "format": "functional, cell-based", "how_it_was_run": "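Jurkat cells irradiated (2.5 J/cm²) with compound at 1 or 2 µM. After 24 h, co-stained with Annexin V-FITC and PI and analysed by flow cytometry (excitation 488 nm; emission 525 and 585 nm). Mean of three independent experiments.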"}, "LoVo [11]": {"test_system": "LoVo", "experiment": "Ratio of angelicin GI50 to compound GI50 for human LoVo cells assessed as growth inhibition at 3.75 J/cm'2 irradiation for 30 mins followed by drug treated for 72 hrs by MTT assay", "format": "functional", "how_it_was_run": "(§3)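 Cells were pre-incubated 30 min at 37 °C with drug in HBSS, irradiated, then drug replaced with medium. Ratio is angelicin GI50 divided by compound GI50.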"}, "Escherichia coli": {"test_system": "Escherichia coli", "experiment": "Induction of DNA damage in Escherichia coli pBR322 DNA measured at 7.5 J/cm'2 UV-A irradiation by neutral agarose electrophoresis", "how_it_was_run": "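pBR322 plasmid (100 ng) in 10 mM phosphate buffer pH 7.2 irradiated at 7.5 J/cm² UV-A with compound at a compound/DNA ratio of 3/1. Aliquots incubated at 37 °C with Fpg or Endo III. Run on 1% agarose in TAE at 70 V for 4 h; supercoiled, open circular and linear bands quantified.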"}, "Jurkat [12]": {"test_system": "Jurkat", "experiment": "Photocytotoxicity against human Jurkat cells assessed as growth inhibition at 2.5 J/cm'2 irradiation for 30 mins followed by drug treated for 72 hrs by MTT assay", "format": "functional", "conditions": "light or radiation study", "how_it_was_run": "as §2"}, "Jurkat [13]": {"test_system": "Jurkat", "experiment": "Induction of lipid peroxidation in human Jurkat cells at 2 uM measured 24 hrs post 2.5 J/cm'2 irradiation by TBA assay", "format": "functional, cell-based", "how_it_was_run": "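TBA test for TBARS performed on supernatant medium and on cell lysates 24 h post-irradiation. Mean ± SEM of three experiments.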"}, "Jurkat [14]": {"test_system": "Jurkat", "experiment": "Induction of apoptosis in human Jurkat cells assessed as increase in cleaved caspase 3 level at 1 uM measured 24 hrs post 2.5 J/cm'2 irradiation by Western blot analysis", "format": "functional, cell-based", "how_it_was_run": "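Jurkat cells irradiated (2.5 J/cm²) with compound at 1 µM. At 24 h, cells washed in cold PBS and lysed on ice for 20 min. 20 µg protein run on 8–16% gradient gels and transferred to nitrocellulose. Probed with rabbit anti-caspase-3 and β-actin (1:1000, 2 h), then peroxidase anti-rabbit IgG; ECL detection.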"}, "LoVo [15]": {"test_system": "LoVo", "experiment": "Cytotoxicity against human LoVo cells assessed as growth inhibition after 72 hrs by MTT assay", "format": "functional", "how_it_was_run": "(§4)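 Cells (5 × 10³ per well) pre-incubated 24 h at 37 °C, 5% CO₂, then exposed in the dark to serial concentrations diluted from DMSO stock into complete medium for 72 h at 37 °C. Viability read by MTT; GI50 derived. LoVo in Ham's F-12, MCF-7 and A-549 in DMEM, all with 10% FBS and penicillin/streptomycin.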"}, "MCF7 [16]": {"test_system": "MCF7", "experiment": "Photocytotoxicity against human MCF7 cells assessed as growth inhibition at 3.75 J/cm'2 irradiation for 30 mins followed by drug treated for 72 hrs by MTT assay", "format": "functional", "conditions": "MCF7, light or radiation study", "how_it_was_run": "as §2"}, "MCF7 [17]": {"test_system": "MCF7", "experiment": "Photocytotoxicity against human MCF7 cells assessed as growth inhibition at 2.5 J/cm'2 irradiation for 30 mins followed by drug treated for 72 hrs by MTT assay", "format": "functional", "conditions": "MCF7, light or radiation study", "how_it_was_run": "as §2"}, "A549 [18]": {"test_system": "A549", "experiment": "Cytotoxicity against human A549 cells assessed as growth inhibition after 72 hrs by MTT assay", "format": "functional", "conditions": "A549, 72 h", "how_it_was_run": "as §4"}, "Jurkat [19]": {"test_system": "Jurkat", "experiment": "Induction of apoptosis in human Jurkat cells assessed as lysosome death at 1 to 2 uM using acridine orange staining measured 24 hrs post 2.5 J/cm'2 irradiation by flow cytometry", "format": "functional, cell-based"}, "A549 [20]": {"test_system": "A549", "experiment": "Photocytotoxicity against human A549 cells assessed as growth inhibition at 3.75 J/cm'2 irradiation for 30 mins followed by drug treated for 72 hrs by MTT assay", "format": "functional", "conditions": "A549, light or radiation study", "how_it_was_run": "as §2"}, "HL-60 [21]": {"test_system": "HL-60", "experiment": "Photocytotoxicity against human HL60 cells assessed as growth inhibition at 2.5 J/cm'2 irradiation for 30 mins followed by drug treated for 72 hrs by MTT assay", "format": "functional", "conditions": "HL-60, light or radiation study", "how_it_was_run": "as §2"}, "MCF7 [22]": {"test_system": "MCF7", "experiment": "Cytotoxicity against human MCF7 cells assessed as growth inhibition after 72 hrs by MTT assay", "format": "functional", "conditions": "MCF7, 72 h", "how_it_was_run": "as §4"}, "A549 [23]": {"test_system": "A549", "experiment": "Photocytotoxicity against human A549 cells assessed as growth inhibition at 2.5 J/cm'2 irradiation for 30 mins followed by drug treated for 72 hrs by MTT assay", "format": "functional", "conditions": "A549, light or radiation study", "how_it_was_run": "as §2"}, "MCF7 [24]": {"test_system": "MCF7", "experiment": "Ratio of angelicin GI50 to compound GI50 for human MCF7 cells assessed as growth inhibition at 3.75 J/cm'2 irradiation for 30 mins followed by drug treated for 72 hrs by MTT assay", "format": "functional", "how_it_was_run": "as §3"}, "HL-60 [25]": {"test_system": "HL-60", "experiment": "Cytotoxicity against human HL60 cells assessed as growth inhibition after 72 hrs by MTT assay", "format": "functional", "conditions": "HL-60, 72 h"}, "Jurkat [26]": {"test_system": "Jurkat", "experiment": "Cytotoxicity against human Jurkat cells assessed as growth inhibition after 72 hrs by MTT assay", "format": "functional"}, "HL-60 [27]": {"test_system": "HL-60", "experiment": "Photocytotoxicity against human HL60 cells assessed as growth inhibition at 1.25 J/cm'2 irradiation for 30 mins followed by drug treated for 72 hrs by MTT assay", "format": "functional", "conditions": "HL-60, light or radiation study", "how_it_was_run": "as §2"}}, "note": "Active and inactive are the calls of the source. No cut-off for these calls is given here.", "data": [{"smiles": "COc1ccc(-n2ncc3c2ccc2cc(S(=O)(=O)c4ccccc4)c(=O)n(C)c23)cc1", "values": [{"measurement": "Activity", "setting": "A549 [1]", "result": "Dose-dependent effect"}, {"measurement": "GI50", "setting": "LoVo [2]", "result": 190, "unit": "nM"}, {"measurement": "GI50", "setting": "LoVo [3]", "result": 90, "unit": "nM"}, {"measurement": "Activity", "setting": "[4]", "result": "Active"}, {"measurement": "Activity", "setting": "[5]", "result": "Active"}, {"measurement": "Activity", "setting": "Jurkat [6]", "result": "Active"}, {"measurement": "Activity", "setting": "A549 [7]", "result": "Dose-dependent effect"}, {"measurement": "Activity", "setting": "Jurkat [8]", "result": "Active"}, {"measurement": "GI50", "setting": "Jurkat [9]", "result": 580, "unit": "nM"}, {"measurement": "Activity", "setting": "Jurkat [10]", "result": "Active"}, {"measurement": "Ratio IC50", "setting": "LoVo [11]", "result": 12}, {"measurement": "Activity", "setting": "Escherichia coli", "result": "inactive"}, {"measurement": "GI50", "setting": "Jurkat [12]", "result": 250, "unit": "nM"}, {"measurement": "Activity", "setting": "Jurkat [13]", "result": "Active"}, {"measurement": "Activity", "setting": "Jurkat [14]", "result": "Active"}, {"measurement": "GI50", "setting": "LoVo [15]", "result": "> 20000", "unit": "nM"}, {"measurement": "GI50", "setting": "MCF7 [16]", "result": 140, "unit": "nM"}, {"measurement": "GI50", "setting": "MCF7 [17]", "result": 290, "unit": "nM"}, {"measurement": "GI50", "setting": "A549 [18]", "result": "> 20000", "unit": "nM"}, {"measurement": "Activity", "setting": "Jurkat [19]", "result": "Active"}, {"measurement": "GI50", "setting": "A549 [20]", "result": 80, "unit": "nM"}, {"measurement": "GI50", "setting": "HL-60 [21]", "result": 440, "unit": "nM"}, {"measurement": "GI50", "setting": "MCF7 [22]", "result": 9600, "unit": "nM"}, {"measurement": "GI50", "setting": "A549 [23]", "result": 270, "unit": "nM"}, {"measurement": "Ratio IC50", "setting": "MCF7 [24]", "result": 10}, {"measurement": "GI50", "setting": "HL-60 [25]", "result": "> 20000", "unit": "nM"}, {"measurement": "GI50", "setting": "Jurkat [26]", "result": "> 20000", "unit": "nM"}, {"measurement": "GI50", "setting": "HL-60 [27]", "result": 610, "unit": "nM"}]}]}
